In the M2OR odorant receptor database:
Where a chain is given by its changes, count along the chain named.

Tests used:
Details in all cases: stereoisomer not certain
OR4N4 (Homo sapiens) = biological target: T1, OR4N4 (Homo sapiens) (UniProt Q8N0Y3)
T1 sequence (whole entry): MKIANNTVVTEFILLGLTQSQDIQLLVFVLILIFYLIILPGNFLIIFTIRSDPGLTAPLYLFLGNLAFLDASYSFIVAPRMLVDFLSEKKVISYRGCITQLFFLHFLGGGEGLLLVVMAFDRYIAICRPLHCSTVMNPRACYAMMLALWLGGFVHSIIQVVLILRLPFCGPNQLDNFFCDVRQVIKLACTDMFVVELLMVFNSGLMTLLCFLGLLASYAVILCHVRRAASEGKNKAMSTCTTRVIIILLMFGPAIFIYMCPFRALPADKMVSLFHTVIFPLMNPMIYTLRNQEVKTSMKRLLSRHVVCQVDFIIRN
In short: (§1)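 Transient luciferase assays in mammalian cell lines were common, though methods varied by source. The values come from published papers and their supplementary material, with extra details from the original authors when needed. Responsive refers to a measured signal the original authors judged statistically different from baseline, and non-responsive (inactive) to the remainder.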

OR4N4C (Homo sapiens) = OR4N4C (Homo sapiens) (UniProt A0A096LPK9)
Sequence of OR4N4C (Homo sapiens) (A0A096LPK9 whole entry): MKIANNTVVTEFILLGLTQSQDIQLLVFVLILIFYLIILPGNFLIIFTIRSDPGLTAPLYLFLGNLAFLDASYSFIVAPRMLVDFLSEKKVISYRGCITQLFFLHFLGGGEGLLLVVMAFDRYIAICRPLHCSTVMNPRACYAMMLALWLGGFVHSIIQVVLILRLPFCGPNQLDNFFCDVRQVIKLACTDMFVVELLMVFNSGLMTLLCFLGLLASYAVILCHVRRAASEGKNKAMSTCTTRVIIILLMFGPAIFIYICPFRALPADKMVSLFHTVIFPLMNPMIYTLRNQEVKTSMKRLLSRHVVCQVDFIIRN
In short: as §1

OR4N5 (Homo sapiens) = biological target: T2, OR4N5 (Homo sapiens) (UniProt Q8IXE1)
T2 sequence (whole entry): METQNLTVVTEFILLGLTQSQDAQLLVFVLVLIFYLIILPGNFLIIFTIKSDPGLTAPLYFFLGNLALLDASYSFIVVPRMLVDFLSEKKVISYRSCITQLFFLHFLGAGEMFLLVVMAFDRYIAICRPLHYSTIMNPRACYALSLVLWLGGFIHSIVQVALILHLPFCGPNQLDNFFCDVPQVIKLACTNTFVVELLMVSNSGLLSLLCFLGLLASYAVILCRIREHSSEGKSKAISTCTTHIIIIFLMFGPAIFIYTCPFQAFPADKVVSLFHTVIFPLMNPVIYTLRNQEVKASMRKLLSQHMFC
In short: as §1

OR4P4 (Homo sapiens) = biological target: T3, OR4P4 (Homo sapiens) (UniProt Q8NGL7)
T3 sequence (whole entry): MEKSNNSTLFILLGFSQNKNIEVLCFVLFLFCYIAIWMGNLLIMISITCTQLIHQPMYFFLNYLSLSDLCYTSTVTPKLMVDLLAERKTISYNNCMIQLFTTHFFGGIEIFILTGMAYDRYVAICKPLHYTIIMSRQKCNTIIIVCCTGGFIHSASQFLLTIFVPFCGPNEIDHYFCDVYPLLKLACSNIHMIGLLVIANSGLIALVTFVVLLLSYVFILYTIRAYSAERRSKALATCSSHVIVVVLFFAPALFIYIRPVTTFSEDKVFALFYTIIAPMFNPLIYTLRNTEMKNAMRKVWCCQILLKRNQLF
In short: as §1

OR4Q2 (Homo sapiens) = OR4Q2 (Homo sapiens) (UniProt P0C623)
Sequence of OR4Q2 (Homo sapiens) (P0C623 as listed by the source): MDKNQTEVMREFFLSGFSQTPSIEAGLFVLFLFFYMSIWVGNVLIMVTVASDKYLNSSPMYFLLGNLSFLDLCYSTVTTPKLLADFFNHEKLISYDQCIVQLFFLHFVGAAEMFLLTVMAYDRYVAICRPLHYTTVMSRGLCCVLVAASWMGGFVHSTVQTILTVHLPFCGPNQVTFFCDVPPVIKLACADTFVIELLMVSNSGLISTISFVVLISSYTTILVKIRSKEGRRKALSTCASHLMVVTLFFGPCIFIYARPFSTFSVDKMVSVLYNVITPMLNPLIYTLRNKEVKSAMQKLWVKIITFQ
In short: as §1

OR4Q3 (Homo sapiens) = biological target: T4, OR4Q3 (Homo sapiens) (UniProt Q8NH05)
T4 sequence (whole entry): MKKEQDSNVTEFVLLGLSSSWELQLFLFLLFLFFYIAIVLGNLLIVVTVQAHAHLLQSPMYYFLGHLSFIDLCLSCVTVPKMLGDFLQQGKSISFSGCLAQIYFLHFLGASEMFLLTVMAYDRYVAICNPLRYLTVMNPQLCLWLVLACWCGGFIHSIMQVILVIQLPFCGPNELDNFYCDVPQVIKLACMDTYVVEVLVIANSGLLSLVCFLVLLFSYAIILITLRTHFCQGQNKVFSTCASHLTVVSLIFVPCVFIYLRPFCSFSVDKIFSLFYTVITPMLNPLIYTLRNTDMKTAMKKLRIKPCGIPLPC
In short: as §1

OR4S1 (Homo sapiens) = biological target: T5, OR4S1 (Homo sapiens) (UniProt Q8NGB4)
T5 sequence (whole entry): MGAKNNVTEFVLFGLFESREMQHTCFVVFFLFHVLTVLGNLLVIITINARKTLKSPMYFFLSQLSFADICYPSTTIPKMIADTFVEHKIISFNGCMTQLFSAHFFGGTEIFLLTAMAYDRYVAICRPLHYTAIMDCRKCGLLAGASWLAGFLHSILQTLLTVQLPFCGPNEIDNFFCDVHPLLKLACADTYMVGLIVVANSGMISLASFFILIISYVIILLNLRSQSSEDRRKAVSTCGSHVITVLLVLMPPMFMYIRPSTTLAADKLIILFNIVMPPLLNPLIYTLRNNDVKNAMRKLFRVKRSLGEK
In short: as §1

OR4N2 [1] = system: T6, OR4N2
T6 sequence (whole entry): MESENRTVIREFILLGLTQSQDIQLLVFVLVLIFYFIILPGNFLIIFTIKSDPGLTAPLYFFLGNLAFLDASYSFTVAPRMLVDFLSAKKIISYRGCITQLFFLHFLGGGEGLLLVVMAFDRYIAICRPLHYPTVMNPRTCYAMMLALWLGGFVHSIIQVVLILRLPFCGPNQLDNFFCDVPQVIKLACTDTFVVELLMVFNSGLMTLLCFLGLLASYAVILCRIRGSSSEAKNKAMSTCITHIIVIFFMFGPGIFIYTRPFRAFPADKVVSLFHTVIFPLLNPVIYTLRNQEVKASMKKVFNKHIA
In short: as §1

OR4Q3 T135A = system: T7, OR4Q3 T135A
T7 sequence (whole entry): T4 sequence (whole entry) with T135A
In short: as §1

OR4N2 [2] = system: OR4N2; remark: listed apart in the source
In short: as §1
Target sequence in this assay (as listed by the source): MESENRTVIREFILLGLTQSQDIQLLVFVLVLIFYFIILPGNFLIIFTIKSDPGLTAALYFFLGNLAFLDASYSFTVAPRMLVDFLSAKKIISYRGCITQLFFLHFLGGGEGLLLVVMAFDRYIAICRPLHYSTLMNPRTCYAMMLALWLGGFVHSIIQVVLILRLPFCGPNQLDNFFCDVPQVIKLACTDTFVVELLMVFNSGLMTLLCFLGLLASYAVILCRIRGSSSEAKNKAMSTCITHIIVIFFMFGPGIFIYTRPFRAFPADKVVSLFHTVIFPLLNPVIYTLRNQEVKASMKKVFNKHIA

Measured: odorant receptor agonist call;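 note: active if original authors judged signal statistically different from baseline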

CC(=O)c1c(C)c([N+](=O)[O-])c(C(C)(C)C)c([N+](=O)[O-])c1C
not listed: OR4N2 [1] | OR4Q3 T135A | OR4N2 [2]
inactive: all other assays above

CCCCC(S)C(C)CO (configuration not stated)
inactive: OR4N4 (Homo sapiens) | OR4N5 (Homo sapiens) | OR4P4 (Homo sapiens) | OR4Q3 (Homo sapiens) | OR4S1 (Homo sapiens)

Cc1cnc(C)c(C)n1
not listed: OR4N4C (Homo sapiens) | OR4Q2 (Homo sapiens) | OR4N2 [2]
inactive: all other assays above

CC1=NC(C)C(C)S1 (configuration not stated)
not listed: OR4N4C (Homo sapiens) | OR4Q2 (Homo sapiens) | OR4N2 [2]
inactive: all other assays above

O=c1ccc2ccccc2o1
inactive: OR4N2 [2] | OR4N2 [1]

CCCC(S)CCOC(C)=O (configuration not stated)
not listed: OR4N4C (Homo sapiens) | OR4Q2 (Homo sapiens) | OR4N2 [2]
inactive: all other assays above

CCCCCC(S)C(C)CO (configuration not stated)
inactive: OR4N4 (Homo sapiens) | OR4N5 (Homo sapiens) | OR4P4 (Homo sapiens) | OR4Q3 (Homo sapiens) | OR4S1 (Homo sapiens)

CCC1OC(=O)C(O)=C1C (configuration not stated)
not listed: OR4N4C (Homo sapiens) | OR4Q2 (Homo sapiens) | OR4N2 [2]
inactive: all other assays above

CCCCCCC=CCCC=O
not listed: OR4N4C (Homo sapiens) | OR4Q2 (Homo sapiens) | OR4N2 [2]
inactive: all other assays above

CC1=C(O)C(=O)C(C)O1 (configuration not stated)
not listed: OR4N4C (Homo sapiens) | OR4Q2 (Homo sapiens) | OR4N2 [2]
inactive: all other assays above

CCCCCC(=O)C(C)C(C)=O (configuration not stated)
inactive: OR4N4 (Homo sapiens) | OR4N5 (Homo sapiens) | OR4P4 (Homo sapiens) | OR4Q3 (Homo sapiens) | OR4S1 (Homo sapiens)

CCC1OC(C)=C(O)C1=O (configuration not stated)
not listed: OR4N4C (Homo sapiens) | OR4Q2 (Homo sapiens) | OR4N2 [2]
inactive: all other assays above

CC1=C(O)C(=O)OC1C (configuration not stated)
not listed: OR4N4C (Homo sapiens) | OR4Q2 (Homo sapiens) | OR4N2 [2]
inactive: all other assays above

CC1CCCCCCCCCCCCC(=O)C1 (configuration not stated)
not listed: OR4N2 [1] | OR4Q3 T135A | OR4N2 [2]
inactive: all other assays above

CC(CO)CS (configuration not stated)
inactive: OR4N4 (Homo sapiens) | OR4N5 (Homo sapiens) | OR4P4 (Homo sapiens) | OR4Q3 (Homo sapiens) | OR4S1 (Homo sapiens)

CCC(S)C(C)CO (configuration not stated)
inactive: OR4N4 (Homo sapiens) | OR4N5 (Homo sapiens) | OR4P4 (Homo sapiens) | OR4Q3 (Homo sapiens) | OR4S1 (Homo sapiens)
